Laboratory results reported in ChEMBL document CHEMBL1955770, “Inhibition of S/G2 phase CDK4 reduces mitotic fidelity” (J Biol Chem, 2006).
The source made the active and inactive calls. The calls are words filed in the database; no cut-off is given here.

What was measured:
[1] = molecular target: Proto-oncogene tyrosine-protein kinase Src (Homo sapiens, UniProt P12931); assay: Inhibition of Src using fluorescent substrate by IMAP assay
Summary of the method: (§1)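 Run in-house using IMAP: phosphorylated fluorescent peptide substrate binds preferentially to immobilized metal beads, which quantifies kinase activity. ATP at 3× the Km of each enzyme.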

[2] = molecular target: Tyrosine-protein kinase Lck (Homo sapiens, UniProt P06239); assay: Inhibition of Lck using fluorescent substrate by IMAP assay; summary of the method: as §1
[3] = Cell cycle arrest in Rb-competent human SK-MEL-13 cells assessed as accumulation at G1 phase at 2 uM after 24 hrs by FACS analysis; type: functional
Summary of the method: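 Ethanol-fixed cells stained with propidium iodide/RNase A, DNA content read by FACS, phase and sub-diploid fractions calculated with ModFit.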

[4] = molecular target: Cyclin-dependent kinase 4 (Homo sapiens) (UniProt P11802); assay: Inhibition of CDK4-mediated Rb phosphorylation at ser 795 in human HCT116 cells at IC90 after 4 hrs by immunoblot analysis; type: cell-based; details: HCT-116
Summary of the method: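 Asynchronous HCT-116 cells (DMEM, 3 mM HEPES, 10% serum, 37 °C, 5% CO₂) were given increasing inhibitor doses for 4 or 24 h. Lysis in NETN with phosphatase and protease inhibitors, then SDS-PAGE, nitrocellulose transfer and immunoblot for phospho-Rb (Ser-795) with HRP secondary and chemiluminescence.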

[5] = test system: HCT-116; assay: Antiproliferative activity against human HCT116 cells assessed as inhibition of S phase after 48 hrs by MTT assay; type: functional, cell-based; details: HCT-116, 48 h
Summary of the method: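 Cells grown in DMEM with 3 mM HEPES and 10% Serum Supreme at 37 °C, 5% CO2. Proliferation read by MTT assay 48 h after drug addition; IC50 given as mean of two separate determinations, each in duplicate.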

[6] = test system: HeLa; assay: Cell cycle arrest in human HeLa cells assessed as accumulation at S phase at 2 uM treated 2 hr and measured 8 hr post double thymidine-synchrony release using propidium iodide staining by FACS analysis (reference value: 8 %); type: functional
Summary of the method: (§2)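 Cells harvested at set times post-release, fixed in 70% ethanol, stained with 5 μg/ml propidium iodide plus 0.5 mg/ml RNase A, and analysed by flow cytometry. Cell-cycle phase fractions calculated by ModFit.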

[7] = test system: HeLa; assay: Cell cycle arrest in human HeLa cells assessed as accumulation at G2/M phase at 2 uM treated 2 hr and measured 8 hr post double thymidine-synchrony release using propidium iodide staining by FACS analysis (reference value: 86 %); type: functional; summary of the method: as §2
[8] = test system: HeLa; assay: Cell cycle arrest in human HeLa cells assessed as time delay in progression through G2/M phase at 4 uM treated within 4 hr post double thymidine-synchrony release using propidium iodide staining by FACS analysis; type: functional; summary of the method: as §2
[9] = test system: A2058; assay: Cell cycle arrest in human A2058 cells assessed as accumulation at G1 phase at 2 uM treated 1 hr and measured 10 hr post double hydroxyurea-synchrony release using propidium iodide staining by FACS analysis; type: functional
[10] = test system: A2058; assay: Cell cycle arrest in human A2058 cells assessed as accumulation at G2/M phase at 2 uM treated 1 hr and measured 10 hr post double hydroxyurea-synchrony release using propidium iodide staining by FACS analysis (reference value: 65 %); type: functional
[11] = test system: HeLa; assay: Cell cycle arrest at G2 phase in human HeLa cells assessed as delay in entry into mitosis at 2 uM treated 1 hr after double thymidine-synchrony release by MPM-2-based FACS analysis (reference value: 8 hrs); type: functional
[12] = test system: HeLa; assay: Cell cycle arrest at G2 phase in human HeLa cells assessed as effect on CCNB1 accumulation at 2 uM treated at early S phase measured after 6-14 hr post thymidine-synchrony release by immunoblot method; type: functional, cell-based
Summary of the method: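 HeLa cells synchronized by double thymidine block and released, treated with 2 μM inhibitor in early S phase, or left untreated. Harvested at set times after release, lysed in NETN with phosphatase and protease inhibitors, run on SDS-PAGE and immunoblotted for cyclin B1 and phosphotyrosine 15 CDK1/2, with cyclin D3 as loading control. Detection by HRP secondary and ECL.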

[13] = test system: HeLa; assay: Cell cycle arrest at G2 phase in human HeLa cells assessed as decrease in Cyclin A-CDK2 level at 2 uM treated at early S phase measured after 6-14 hr post thymidine-synchrony release by immunoblot method relative to untreated control; type: functional, cell-based
[14] = test system: HeLa; assay: Cell cycle arrest at G2 phase in human HeLa cells assessed as increase in Wee1 level at 2 uM treated at early S phase measured after 8-14 hr post-synchrony release by immunoblot method; type: functional, cell-based
[15] = test system: HeLa; assay: Cell cycle arrest at G2 phase in human HeLa cells at 2 uM treated 8 hr and measured 12 hr post-synchrony release using Propidium iodide staining by FACS analysis in presence of p38 MAPK inhibitor SB203580; type: functional, cell-based
[16] = test system: RKO; assay: Toxicity in human RKO cells at IC50 after 3 days by MTT assay; type: cell-based; details: 72 h
[17] = test system: MDA-MB-435; assay: Toxicity in human MDA-MB-435 cells at 8 uM by MTT assay; type: cell-based; details: mda-mb-435, 8 µM
[18] = test system: HeLa; assay: Cell cycle arrest in synchronized human HeLa cells assessed as delay in mitotic entry at 2 uM by time-lapse microscopy (reference value: 8-9 hrs); type: functional
[19] = test system: HeLa; assay: Cell cycle arrest in synchronized human HeLa cells assessed as time required to reach anaphase/telophase at 2 uM by time-lapse microscopy (reference value: 78+/-51 mins); type: functional
[20] = test system: HeLa; assay: Cell cycle arrest in human HeLa cells transfected with cyclin D3 siRNA assessed as delay in progression into mitosis at 2 uM measured after 8 to 20 hr post hydroxyurea-synchrony release by time-lapse microscopy; type: functional, cell-based
Summary of the method: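 HeLa cells transfected with 20 nM cyclin D3 siRNA number 1 or scrambled siRNA, then synchronized by overnight 2 mM hydroxyurea block and released. Treated with CDK4 inhibitor, siRNA, or both; entry into mitosis followed by time-lapse microscopy.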

[21] = test system: HeLa; assay: Induction of abberent mitosis in human HeLa cells assessed as lagging chromosomes at astral side of spindle microtubules at 2 uM treated 1 hr and measured 12 hr post thymidine-synchrony release by fluorescence microscopy; type: functional, cell-based
[22] = test system: HeLa; assay: Induction of abberent mitosis in human HeLa cells expressing GFP-H2B assessed as micronuclei formation during interphase at 2 uM treated 1 hr and measured 24 hr post thymidine-synchrony release by time-lapse microscopy (reference value: 10%); type: functional
[23] = test system: HeLa; assay: Cell cycle arrest in human HeLa cells assessed as accumulation at G2/M phase at 2 uM treated 4 hr and measured 10 hr post double thymidine-synchrony release using propidium iodide staining by FACS analysis (reference value: 31 %); type: functional; summary of the method: as §2
[24] = test system: HeLa; assay: Cell cycle arrest at G2 phase in human HeLa cells assessed as time taken to reach peak mitosis at 2 uM treated at early S phase post thymidine-synchrony release by immunoblot method (reference value: 9-10 hrs); type: functional
[25] = test system: HeLa; assay: Induction of abberent mitosis in human HeLa cells assessed as lagging chromosomes at 2 uM treated 1 hr and measured 12 hr post thymidine-synchrony release by fluorescence microscopy

Tyrosine-protein kinase Lck, sequence (P06239 whole entry): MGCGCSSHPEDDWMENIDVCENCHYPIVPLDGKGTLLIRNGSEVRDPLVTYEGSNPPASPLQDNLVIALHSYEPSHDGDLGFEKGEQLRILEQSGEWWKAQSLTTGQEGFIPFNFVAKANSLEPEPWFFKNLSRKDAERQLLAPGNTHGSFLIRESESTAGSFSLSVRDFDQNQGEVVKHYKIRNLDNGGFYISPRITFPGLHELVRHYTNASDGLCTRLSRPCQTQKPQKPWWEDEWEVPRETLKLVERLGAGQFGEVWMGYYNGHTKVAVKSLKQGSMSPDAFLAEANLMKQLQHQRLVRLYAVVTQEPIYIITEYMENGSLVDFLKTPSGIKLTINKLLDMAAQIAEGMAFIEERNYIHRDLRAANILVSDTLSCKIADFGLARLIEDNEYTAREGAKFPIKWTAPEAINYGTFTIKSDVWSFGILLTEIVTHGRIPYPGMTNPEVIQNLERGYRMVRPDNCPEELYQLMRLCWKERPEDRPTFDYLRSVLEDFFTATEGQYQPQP
Cyclin-dependent kinase 4 (Homo sapiens), sequence (P11802 whole entry): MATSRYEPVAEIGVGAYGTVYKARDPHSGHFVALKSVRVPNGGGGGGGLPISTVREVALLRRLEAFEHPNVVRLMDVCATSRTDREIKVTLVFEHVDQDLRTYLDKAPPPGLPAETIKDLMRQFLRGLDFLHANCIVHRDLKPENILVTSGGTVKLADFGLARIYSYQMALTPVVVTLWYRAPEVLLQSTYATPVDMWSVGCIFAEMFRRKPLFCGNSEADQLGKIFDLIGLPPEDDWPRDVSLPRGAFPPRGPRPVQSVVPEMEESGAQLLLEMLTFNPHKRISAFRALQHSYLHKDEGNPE
Proto-oncogene tyrosine-protein kinase Src, sequence (P12931 2-536 limits assumed): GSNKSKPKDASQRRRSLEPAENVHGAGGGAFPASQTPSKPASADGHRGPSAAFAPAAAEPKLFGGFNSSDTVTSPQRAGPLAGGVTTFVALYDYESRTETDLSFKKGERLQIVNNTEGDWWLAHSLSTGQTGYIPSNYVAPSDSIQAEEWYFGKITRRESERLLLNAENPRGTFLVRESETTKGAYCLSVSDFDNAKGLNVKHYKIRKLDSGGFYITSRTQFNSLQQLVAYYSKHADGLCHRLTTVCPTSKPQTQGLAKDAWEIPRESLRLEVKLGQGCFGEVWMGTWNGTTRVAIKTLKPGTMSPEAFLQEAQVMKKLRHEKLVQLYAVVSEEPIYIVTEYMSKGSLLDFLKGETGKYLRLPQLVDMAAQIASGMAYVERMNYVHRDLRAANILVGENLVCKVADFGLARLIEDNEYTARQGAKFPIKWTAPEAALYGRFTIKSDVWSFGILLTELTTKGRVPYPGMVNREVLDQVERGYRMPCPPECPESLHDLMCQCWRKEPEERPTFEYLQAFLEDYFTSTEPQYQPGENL

| SMILES | IC50 [1] [µM] | IC50 [2] [µM] | Activity [3] [%] | inhibition [4] | IC50 [5] [µM] | Activity [6] [%] | Activity [7] [%] | Time [8] [h] | Activity [9] [%] | Activity [10] [%] | Time [11] [h] | Activity [12] | Activity [13] | Activity [14] | Activity [15] | Activity [16] | Activity [17] | Time [18] [h] | Time [19] [min] | Activity [20] | also measured |
| --- | --- | --- | --- | --- | --- | --- | --- | --- | --- | --- | --- | --- | --- | --- | --- | --- | --- | --- | --- | --- | --- |
| COc1cccc(C(=O)c2sc(Nc3ccc(N4CCN(C(C)C)CC4)cc3)nc2N)c1 | 3.48 | > 100 | 65 | Active | 1.1 | 9 | 84 | >4 | 7 | 57 | 12 | inactive | Active | Active | Active | Toxic | Toxic | 11 | 152 | Active | Activity [21]: Active; Activity [22]: 30%; Activity [23]: 88%; Time [24]: 12 h; Activity [25]: 40% |
| CN1CCN(c2ccc(Nc3nc(N)c(C(=O)c4ccc5c(c4)OCCO5)s3)cc2)CC1 | 3.21 | > 100 | 65 | Active | 3.85 | 9 | 84 | >4 | 7 | 57 | 12 | inactive | Active | Active | Active | Toxic | Toxic | 11 | 152 | Active | Activity [21]: Active; Activity [22]: 30%; Activity [23]: 88%; Time [24]: 12 h; Activity [25]: 40% |
